High-throughput results deposited in PubChem BioAssay by several laboratories.
AI-2 QS mod: Vibrio harveyi AI-2 quorum sensing modulators, primary screen, JMH597 strain, luminescence/OD600 ratio. Vibrio harveyi JMH597 AI-2 luminescence/OD600 ratio, 9 h; active compounds read low; strain lacks LuxN and CqsS sensors; 0 = neutral-control median. activity change, % at 7.5 µM. hit rate 0.4% among 300,000. AID 2094, 2009; in the data active = activity change below about -75%, passing the limit was not always enough; inconclusive = no clear call, values can overlap the other calls;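 also: luminescence divided by OD600 gain over 9 h not by final OD600 alone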
RanGTP-Impb inh: inhibitors of RanGTP-importin-beta interaction, primary screen, biochemical, FRET, CFP-Ran, YFP-importin-beta, homogeneous; Ran GTPase (GTP-bound) - importin-beta complex; cell-free CFP-Ran/YFP-importin-beta FRET ratio; hit rate 1.1% among 300,000; inhibition, % (concentration not given with the values);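 active = more than half of the replicate wells show a fall in the fluorescence ratio signal beyond about 16%, limit read from the data, passing the limit was not always enough; inconclusive = exactly half of the replicate wells pass the set limit; inactive = fewer than half of replicates pass the limit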;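 also: 0% = DMSO wells and 100% = Ran loaded with GDP instead of GTP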
KLK7 zymogen act: proKLK7 zymogen activators, primary screen, biochemical, fluorescence intensity; purified proKLK7, EDANS-DABCYL substrate fluorescence; 100% is mature enzyme control, 0% vehicle; AID 652039, 2013; hit rate 0.9% among 370,000; activation, % at 7 µM; Kallikrein-7 (Homo sapiens), P49862;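 active = activation above the mean of all tested compounds plus 3 SD, computed per campaign excluding outliers beyond control limits, cut at about 13% in these data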
Wee1 degr inh: Wee1 degradation inhibitors, primary screen, cell-based, HeLa, Wee1K328M-luciferase, luminescence | HeLa Luc-Wee1K328M stability; 100% = proteasome inhibitor MG132 effect | Wee1-like protein kinase (Homo sapiens), P30291 | hit rate 1.2% among 220,000 | reporter increase, % at 5 µM;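 active = activation above the mean of all tested compounds plus 3 SD, set per screening run, cut at about 8.8% in these data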;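 also: cells exposed to compound for 20 h before luminescence read; 0% = DMSO alone and 100% = MG132 at 30 µM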
Target sequence (P30291 whole entry K328M): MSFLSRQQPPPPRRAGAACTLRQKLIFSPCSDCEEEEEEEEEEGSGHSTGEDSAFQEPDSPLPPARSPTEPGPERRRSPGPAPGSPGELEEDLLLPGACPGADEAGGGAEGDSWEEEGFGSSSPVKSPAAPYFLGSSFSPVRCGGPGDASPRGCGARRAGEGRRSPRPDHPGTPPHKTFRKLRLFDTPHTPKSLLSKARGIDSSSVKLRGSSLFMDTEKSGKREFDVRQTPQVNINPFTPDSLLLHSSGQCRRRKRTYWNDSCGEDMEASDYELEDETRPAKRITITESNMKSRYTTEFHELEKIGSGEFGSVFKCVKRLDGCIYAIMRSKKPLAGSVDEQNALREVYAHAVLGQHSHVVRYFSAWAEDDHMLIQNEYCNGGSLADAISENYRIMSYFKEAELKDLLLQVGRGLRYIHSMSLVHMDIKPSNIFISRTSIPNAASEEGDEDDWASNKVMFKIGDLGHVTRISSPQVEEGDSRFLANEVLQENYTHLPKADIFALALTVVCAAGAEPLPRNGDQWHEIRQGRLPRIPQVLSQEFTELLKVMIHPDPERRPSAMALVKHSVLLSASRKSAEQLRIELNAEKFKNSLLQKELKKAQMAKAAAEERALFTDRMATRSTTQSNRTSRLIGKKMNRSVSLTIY
Runt-SMMHC FRET: inhibitors of RUNX1 Runt–CBFb-SMMHC binding, primary screen, biochemical, FRET, Cerulean-Runt, Venus-CBFb-SMMHC, uHTS. inhibition, % at 20 µM. hit rate 0.74% among 220,000. Cerulean-Runt/Venus-CBFb-SMMHC FRET ratio 530/480, 1 h;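 active = mean inhibition across duplicate retests at 20 µM reaching about 50%, limit read from the data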;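 also: 0% = DMSO wells and 100% = wells with excess untagged CBFb-SMMHC; inhibitors lower the FRET ratio by blocking Runt binding to CBFb-SMMHC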
Runt-CBFb FRET: inhibitors of RUNX1 Runt–CBFb binding, primary screen, biochemical, FRET, Cerulean-Runt, Venus-CBFb, uHTS; hit rate 0.46% among 220,000; Runt-related transcription factor 1 (Homo sapiens) + Core-binding factor subunit beta …; inhibition, % at 20 µM; Cerulean-Runt/Venus-CBFb FRET ratio 530/480, 1 h;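 active = inhibition over about 50% at 20 µM in the single-dose screen, limit read from the data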;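 also: 0% = DMSO wells and 100% = excess unlabeled CBFb competitor control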
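System: Cerulean-labeled Runt domain protein | Quantity: 100 nM of each labeled protein | Schedule: 1 h compound exposure, room temperature | Detection: Fluorescence energy transfer, 422 nm excitation, 530/480 nm emission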
JMH597 growth: Vibrio harveyi growth inhibition, confirmation, counter-screen for AI-2 quorum sensing project, JMH597 strain, OD600 absorbance. hit rate 1% among 750. growth inhibition, % at 7.5 µM. 9 h; lacks LuxN and CqsS sensors. shares compounds with AI-2 QS mod;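 active = every replicate shows growth inhibition above 50%; inconclusive = at least half, but not all, replicates pass that cutoff; inactive = fewer than half of replicates pass it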
BB721 lum counter: luminescence inhibition in constitutive-on V. harveyi, confirmation, counter-screen for LuxS inhibitor project, strain BB721, luminescence readout. inhibition, % at 7.5 µM. shares compounds with AI-2 QS mod. Vibrio harveyi BB721 luminescence, 9 h. hit rate 95% among 750;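 active = inhibition above about 80% in every replicate, not just on average, limit read from the data; inconclusive = at least half of replicates past the limit, but not all; inactive = fewer than half of replicates past the limit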
BB721 growth rt: growth inhibition of V. harveyi BB721, confirmation, cytotoxicity control for AI-2 quorum sensing inhibitors, strain BB721, absorbance OD600 | shares compounds with AI-2 QS mod | Vibrio harveyi BB721 growth, 9 h | growth inhibition, % at 7.5 µM | hit rate 3% among 750 | AID 2728, 2010;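 active = every replicate shows growth inhibition above 50%; inconclusive = at least half but not all replicates above 50% inhibition; inactive = under half of replicates above 50% inhibition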
JMH597 AI-2 mod: Vibrio harveyi AI-2 signaling luminescence modulation – JMH597 strain, confirmation; inhibition, % at 7.5 µM; AID 2736, 2010; shares compounds with AI-2 QS mod; Vibrio harveyi JMH597 AI-2 quorum sensing luminescence, 9 h; luxN and CqsS knockout, AI-2 only; hit rate 97% among 750;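 active = every replicate shows more than 75% inhibition of signal versus neutral control wells; inconclusive = half to three quarters of replicates exceed 75% inhibition; inactive = fewer than half of replicates exceed 75% inhibition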
* marks the source's active call; other numbers are inactive results; ? = inconclusive; · = not tested or not shown. Rows were chosen to be rich in hits. Some 2.9% of all compounds tested hit in one or more screens of this group.

SMILES	AI-2 QS mod	RanGTP-Impb inh	KLK7 zymogen act	Wee1 degr inh	Runt-SMMHC FRET	Runt-CBFb FRET	JMH597 growth	BB721 lum counter	BB721 growth rt	JMH597 AI-2 mod
COc1ccc(NC(=O)CN2C(=O)C(C)SC(C)C2=O)cc1 (configuration not stated)	-28	1	0	-1	0	-4	·	·	·	·
CSc1ncccc1C(=O)OCC(=O)Nc1ccc(S(=O)(=O)N2CCCC2)cc1	-92*	1	1	-2	4	2	49	98*	43	99*
CC1(C(=O)NS(=O)(=O)c2ccccc2Cl)CCN1C(=O)Cc1ccccc1Cl (configuration not stated)	·	·	0	·	·	·	·	·	·	·
C[C@@H]1ON(C)[C@H]2C[C@H]3c4[nH]c5cccc(-c6ccccc6F)c5c4CCN3C(=O)[C@@H]12	·	·	-37	·	·	·	·	·	·	·
O=C(Nc1cccc2cccnc12)c1ccc2sc([C@@H]3O[C@H](CO)[C@H](O)[C@H](O)[C@H]3O)nc2c1	·	·	-1	·	·	·	·	·	·	·
Nc1cc(Cl)ccc1C(=O)OCC(=O)NCC1CCCO1 (configuration not stated)	·	·	7	·	·	·	·	·	·	·
COc1ccc(C(=O)Nc2sc(C(=O)N(C)C)c(C)c2C#N)cc1[N+](=O)[O-]	16	2	0	-1	5	0	·	·	·	·
Cc1ccc(CNC(=O)Nc2cccc(C)c2)cc1	-90*	-6	0	-2	-2	-2	12	99*	25	99*
Cc1ccsc1/C=N/Nc1ccc(C(=O)O)cc1	-91*	-2	0	·	·	·	40	98*	65*	99*
COc1ccc(/C=C/C(=O)Oc2cc(O)cc(O)c2)cc1	-95*	5	1	1	2	-1	-8	98*	-20	99*
CC(=O)N1CCc2c(sc(NC(=O)c3cccc(N4C(=O)CCC4=O)c3)c2C(N)=O)C1	14	4	0	·	·	·	·	·	·	·
CCc1ccc(CNc2ccc3c(c2)ncn3C)cc1	-91*	?	1	5	4	0	27	96*	8	98*
O=C(NCc1ccco1)/C(=C/c1cccc(C(F)(F)F)c1)c1nc2ccccc2[nH]1	17	2	-1	-2	1	15	·	·	·	·
Cn1c(-c2c(N)n(CCc3ccccc3)c3nc4ccccc4nc23)nc2ccccc21	47	-29	·	1	-43	-13	·	·	·	·
O=C(NCc1nc(-c2ccccc2)no1)c1ccc(Br)o1	-95*	0	1	0	0	2	-24	98*	-28	99*
CC(=O)c1c(O)ccc2c(-c3ccccc3)cc(=O)oc12	-5	-4	5	-1	-4	36	·	·	·	·
Cc1cc(S(=O)(=O)Nc2ccc(C(=O)NCC3CCCO3)cc2)ccc1F (configuration not stated)	·	·	0	·	·	·	·	·	·	·
Cc1cccc2nc(CSc3nc4ccccc4[nH]3)cn12	?	4	1	-3	0	71*	-14	96*	-42	97*
CCC1(c2ccccc2)NC(=O)N(CC(=O)NCc2ccc(C)cc2)C1=O (configuration not stated)	-91*	-2	-1	·	·	·	-13	94*	-31	97*
CC(=O)c1cccc(NC(=O)CN2C(=O)c3ccccc3C2=O)c1	-96*	-1	1	·	·	·	4	99*	1	100*
CCn1cc(C(=O)Nc2nnc(C)s2)c(=O)c2cc(F)c(N3CCN(C(=O)c4ccco4)CC3)cc21	·	·	·	3	·	·	·	·	·	·
CSc1nnc(-c2ccccc2)o1	?	-1	0	-2	5	-2	-1	10	8	8
COC(=O)c1cc2c(c3c4cc(C)ccc4n(S(=O)(=O)c4ccc(C)cc4)c13)C(=O)N(Cc1ccccc1OC)C2	·	·	-1	·	·	·	·	·	·	·
Cc1ccc(O)c(N/C=C/C(=O)c2ccc(F)cc2)c1	?	7	0	·	·	·	21	86*	33	89*
CCc1nnc(NC(=O)CSc2ccc(-c3cccs3)nn2)s1	-89*	1	0	-2	0	1	-8	97*	11	98*
SMILES	AI-2 QS mod	RanGTP-Impb inh	KLK7 zymogen act	Wee1 degr inh	Runt-SMMHC FRET	Runt-CBFb FRET	JMH597 growth	BB721 lum counter	BB721 growth rt	JMH597 AI-2 mod
CCC(C(=O)Nc1c(C)cc(C)cc1C)N1CCCCCC1 (configuration not stated)	-85*	-4	0	·	·	·	-8	2	-1	4
O=C(CSCc1ccc(Br)cc1)N1CCCC1	16	0	0	-1	2	-2	·	·	·	·
CC(Nc1ccc(Br)cn1)c1cc(Cl)ccc1O (configuration not stated)	-86*	-2	0	0	2	1	34	96*	31	97*
Oc1ccc(-n2nnnc2SCc2ccccc2Br)cc1	?	2	·	·	·	·	12	81*	1	87*
COc1ccccc1-c1nnc(SCC(=O)N2CCCCC2)o1	14	5	0	·	·	·	·	·	·	·
CC1(c2ccc3c(c2)OCO3)NC(=O)N(CC(=O)NCCC2=CCCCC2)C1=O (configuration not stated)	-87*	0	0	2	0	0	12	90*	22	95*
CC(=O)NC(=S)Nc1sc2c(c1C(N)=O)CCC(C)C2 (configuration not stated)	3	4	0	0	3	12	·	·	·	·
COc1cc(/C=N/NC(=O)Cn2nnc3ccccc32)ccc1O	-87*	1	-2	-2	0	1	-25	94*	-29	96*
CCOc1ccccc1NC(=O)NCCCCc1ccccc1	13	-1	0	·	·	·	·	·	·	·
Cc1ccc(-n2c(SCC(=O)Nc3ccccc3-c3ccccc3)nnc2-c2ccccc2)cc1	·	·	0	·	·	·	·	·	·	·
N/C(=N\OC(=O)CC1CCCCC1)c1cccc(Br)c1	-80*	·	-1	·	·	·	22	96*	28	96*
